Laboratory results published in ChEMBL document CHEMBL1146454, “Antifungal 3-butylisocoumarins from Asteraceae-Anthemideae” (J Nat Prod, 2004).
In brackets after ≈: the same amount, converted by molar mass. Activity calls are given as the source filed them. The rule behind the calls is not given here.

What was measured:
Pyricularia grisea = assay: Antifungal activity against Pyricularia grisea assessed as inhibition of germ-tube development by microdilution method; assay type: functional, organism-based
Summary of the method: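 Pyricularia grisea isolate from infected rice leaves (Thailand), tested in 4% malt extract broth by microdilution. Stock in acetone/malt extract emulsified with 0.2% Tween 80, diluted 2-fold; final range 200–0.78 μg/mL. Inoculum 10⁴ CFU conidia per well. Incubated 16 h at room temperature, stopped with lactophenol blue. Germ-tube size measured by pixel counts of 10 conidia per well. EC50/EC90 by probit; MIC is the first concentration giving total inhibition.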

Cladosporium herbarum = assay: Antifungal activity against Cladosporium herbarum assessed as inhibition zone in mycelial layer assessed per spot by TLC bioautography assay; assay type: functional
Summary of the method: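 TLC bioautography with Cladosporium herbarum strain VIAM-MA1511 as the mycelial layer. Compounds were applied as a dilution series from 100 to 25 μg/spot, and plates were held 3 days. The MIC was the first amount in the series that gave a homogeneous inhibition zone in the mycelial layer.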

Work on `CC(C)CC(=O)OCC#CCc1cc2ccccc2c(=O)o1` [CAPILLARIN ISOVALERATE] yielded an EC50 (Pyricularia grisea) of 5 µg/mL (≈ 16.8 µM), an EC90 (Pyricularia grisea) of 13 µg/mL (≈ 43.6 µM) and an MIC (Pyricularia grisea) of 25 µg/mL (≈ 83.8 µM). For the same compound, the Activity (Cladosporium herbarum) was “inactive”.

With `CC[C@@H]1O[C@H]1c1cc2ccccc2c(=O)o1` the EC50 (Pyricularia grisea) was 93 µg/mL (≈ 430 µM), the MIC (Pyricularia grisea) was over 200 µg/mL and the MIC (Cladosporium herbarum) was 25 µg.

In the case of `CC/C=C(\Br)c1cc2ccccc2c(=O)o1`, the EC50 (Pyricularia grisea) is reported as 2 µg/mL (≈ 7.17 µM), the EC90 (Pyricularia grisea) is reported as 9 µg/mL (≈ 32.2 µM) and the MIC (Pyricularia grisea) is reported as 12 µg/mL (≈ 43 µM). The MIC (Cladosporium herbarum) was under 25 µg.

`CC#CCc1cc2ccccc2c(=O)o1` [CAPILLARIN] was tested, and the EC50 (Pyricularia grisea) was 37 µg/mL (≈ 187 µM), the EC90 (Pyricularia grisea) was 92 µg/mL (≈ 464 µM) and the MIC (Pyricularia grisea) was 100 µg/mL (≈ 504 µM). The Activity (Cladosporium herbarum) was “inactive”.

In the case of `CC/C=C/c1cc2cccc(O)c2c(=O)o1`, the EC50 (Pyricularia grisea) is reported as 4 µg/mL (≈ 18.5 µM), the EC90 (Pyricularia grisea) is reported as 19 µg/mL (≈ 87.9 µM) and the MIC (Pyricularia grisea) is reported as 25 µg/mL (≈ 116 µM). For the same compound, the MIC (Cladosporium herbarum) was over 100 µg.

Work on `COc1cc(O)c2c(c1)C[C@@H](C)OC2=O` yielded an EC50 (Pyricularia grisea) of 47 µg/mL (≈ 226 µM), an EC90 (Pyricularia grisea) of 106 µg/mL (≈ 509 µM) and an MIC (Pyricularia grisea) of 200 µg/mL (≈ 961 µM). It also gave an MIC (Cladosporium herbarum) of 25 µg.

With `CC[C@@H](O)[C@H](O)c1cc2ccccc2c(=O)o1` (relative stereo) the Activity (Pyricularia grisea) was “inactive”.

`CC(=O)/C=C/c1cc2ccccc2c(=O)o1` gave an EC50 (Pyricularia grisea) of 5 µg/mL (≈ 23.3 µM), an EC90 (Pyricularia grisea) of 21 µg/mL (≈ 98 µM) and an MIC (Pyricularia grisea) of 25 µg/mL (≈ 117 µM). For the same compound, the MIC (Cladosporium herbarum) was under 25 µg.

`CCCC(Br)c1cc2ccccc2c(=O)o1` (centres undefined) showed an EC50 (Pyricularia grisea) of 35 µg/mL (≈ 124 µM), an EC90 (Pyricularia grisea) of 96 µg/mL (≈ 341 µM) and an MIC (Pyricularia grisea) of 100 µg/mL (≈ 356 µM). The MIC (Cladosporium herbarum) was 25 µg.

`COC1=CC(=O)C[C@@H](C)[C@]12Oc1c(Cl)c(OC)cc(OC)c1C2=O` [GRISEOFULVIN] was tested, and the EC50 (Pyricularia grisea) was 4 µg/mL (≈ 11.3 µM) and the MIC (Pyricularia grisea) was over 200 µg/mL.

`CC(O)C#Cc1cc2ccccc2c(=O)o1` (centres undefined) gave an EC50 (Pyricularia grisea) of 0.9 µg/mL (≈ 4.2 µM), an MIC (Pyricularia grisea) of 50 µg/mL (≈ 233 µM) and an MIC (Cladosporium herbarum) of 100 µg.

With `CCCCc1cc2ccccc2c(=O)o1` [DIHYDROARTEMIDIN] the EC50 (Pyricularia grisea) was 10 µg/mL (≈ 49.4 µM), the EC90 (Pyricularia grisea) was 40 µg/mL (≈ 198 µM) and the MIC (Pyricularia grisea) was 50 µg/mL (≈ 247 µM). The MIC (Cladosporium herbarum) was 100 µg.

`CCC(Br)C(Br)c1cc2ccccc2c(=O)o1` (centres undefined) was tested, and the MIC (Cladosporium herbarum) was 100 µg.

`C[C@@H](O)/C=C/c1cc2ccccc2c(=O)o1` showed an EC50 (Pyricularia grisea) of 140 µg/mL (≈ 647 µM), an EC90 (Pyricularia grisea) of 292 µg/mL (≈ 1350 µM) and an MIC (Pyricularia grisea) of over 200 µg/mL. It also gave an MIC (Cladosporium herbarum) of 100 µg.

With `CC/C=C/c1cc2ccccc2c(=O)o1` the EC50 (Pyricularia grisea) was 11 µg/mL (≈ 54.9 µM), the EC90 (Pyricularia grisea) was 19 µg/mL (≈ 94.9 µM) and the MIC (Pyricularia grisea) was 25 µg/mL (≈ 125 µM). It also gave an MIC (Cladosporium herbarum) of 100 µg.

`CCCC(Br)(Br)c1cc2ccccc2c(=O)o1` showed an EC50 (Pyricularia grisea) of 22 µg/mL (≈ 61.1 µM), an MIC (Pyricularia grisea) of over 200 µg/mL and an MIC (Cladosporium herbarum) of 50 µg.

For `CC#CCc1cc2cccc(O)c2c(=O)o1`, the EC50 (Pyricularia grisea) was 2 µg/mL (≈ 9.34 µM), the EC90 (Pyricularia grisea) was 102 µg/mL (≈ 476 µM) and the MIC (Pyricularia grisea) was 100 µg/mL (≈ 467 µM). For the same compound, the Activity (Cladosporium herbarum) was “inactive”.

`CC[C@H](O)[C@H](O)c1cc2ccccc2c(=O)o1` (relative stereo) was tested, and the Activity (Pyricularia grisea) was “inactive”.

Work on `O=c1occc2ccccc12` [ISOCOUMARIN] yielded an EC50 (Pyricularia grisea) of 83 µg/mL (≈ 568 µM) and an MIC (Pyricularia grisea) of over 200 µg/mL.

Compound `CN(CC[C@H](N)CC(=O)N[C@H]1C=C[C@H](n2ccc(N)nc2=O)O[C@@H]1C(=O)O)C(=N)N` [BLASTICIDIN_S] has an EC50 (Pyricularia grisea) of 13 µg/mL (≈ 30.8 µM) and an MIC (Pyricularia grisea) of over 200 µg/mL.

`C=C/C=C/c1cc2ccccc2c(=O)o1` showed an EC50 (Pyricularia grisea) of 14 µg/mL (≈ 70.6 µM), an EC90 (Pyricularia grisea) of 45 µg/mL (≈ 227 µM) and an MIC (Pyricularia grisea) of 50 µg/mL (≈ 252 µM). The MIC (Cladosporium herbarum) was 25 µg.

`CO/N=C(/C(=O)OC)c1ccccc1COc1ccccc1C` [KRESOXIM-METHYL] was tested, and the EC50 (Pyricularia grisea) was 0.003 µg/mL (≈ 0.00957 µM) and the MIC (Pyricularia grisea) was over 200 µg/mL.

With `CCC#Cc1cc2ccccc2c(=O)o1` [CORFIN] the EC50 (Pyricularia grisea) was 3 µg/mL (≈ 15.1 µM), the EC90 (Pyricularia grisea) was 99 µg/mL (≈ 499 µM) and the MIC (Pyricularia grisea) was 100 µg/mL (≈ 504 µM). The MIC (Cladosporium herbarum) was over 100 µg.

With `CCCC(O)c1cc2ccccc2c(=O)o1` (centres undefined) the EC50 (Pyricularia grisea) was 37 µg/mL (≈ 170 µM), the EC90 (Pyricularia grisea) was 83 µg/mL (≈ 380 µM) and the MIC (Pyricularia grisea) was 100 µg/mL (≈ 458 µM). The MIC (Cladosporium herbarum) was 100 µg.

With `CC[C@H]1O[C@@H]1c1cc2ccccc2c(=O)o1` (racemic) the Activity (Pyricularia grisea) was “inactive” and the MIC (Cladosporium herbarum) was 50 µg.

In the case of `CC[C@H](O)Cc1cc2ccccc2c(=O)o1`, the EC50 (Pyricularia grisea) is reported as 25 µg/mL (≈ 115 µM), the MIC (Pyricularia grisea) is reported as over 200 µg/mL and the MIC (Cladosporium herbarum) is reported as 100 µg.

For `CC/C=C/c1cc2c(O)cccc2c(=O)o1` [ARTEMIDINOL], the EC50 (Pyricularia grisea) was 12 µg/mL (≈ 55.5 µM), the EC90 (Pyricularia grisea) was 32 µg/mL (≈ 148 µM) and the MIC (Pyricularia grisea) was 50 µg/mL (≈ 231 µM). It also gave an MIC (Cladosporium herbarum) of over 100 µg.

`CC(=O)OC(C)/C=C/c1cc2ccccc2c(=O)o1` (centres undefined) was tested, and the EC50 (Pyricularia grisea) was 8 µg/mL (≈ 31 µM), the EC90 (Pyricularia grisea) was 30 µg/mL (≈ 116 µM) and the MIC (Pyricularia grisea) was 50 µg/mL (≈ 194 µM). For the same compound, the MIC (Cladosporium herbarum) was 50 µg.

In the case of `CC[C@H](Cc1cc2ccccc2c(=O)o1)OC`, the Activity (Pyricularia grisea) is reported as “inactive” and the MIC (Cladosporium herbarum) is reported as over 100 µg.

Compound `CCCCNC(=O)n1c(NC(=O)OC)nc2ccccc21` [BENOMYL] has an EC50 (Pyricularia grisea) of 0.06 µg/mL (≈ 0.207 µM), an MIC (Pyricularia grisea) of 200 µg/mL (≈ 689 µM) and an MIC (Cladosporium herbarum) of under 25 µg.
